# In the library only some 0.94% were active in any assay of this set; here they are far more common.
# GC-A act – GC-A stimulated cGMP production enhancers – HEK293 GC-A cells, cGMP TR-FRET, EC30 ANP, primary screen | 0% at EC30 ANP, 100% saturating ANP | activation, % at 10 µM | 370,000 tested, 0.14% active | Atrial natriuretic peptide receptor 1 (Homo sapiens), P16066; in the data active means activation above about 40%
# Arr AP2 block – inhibitors of beta-arrestin/AP2 binding, primary screen, biochemical, GPCR trafficking, flow cytometry; beta-arrestin 1 C-terminal peptide binding to AP2 beta2-adaptin appendage (human); FITC-arrestin peptide / GST-AP2 beads; AP2 beta2 appendage carries R879A mutation; 340,000 tested, 0.31% active; inhibition, % at 10 µM;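 active means inhibition above a set limit, near 3 SD of compounds lacking own fluorescence, cut at about 54% in these data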;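 further: plate controls were DMSO wells for no effect and 5 µM unlabelled arrestin peptide for full effect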
#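 Test system: GST-tagged AP2 beta2-adaptin appendage (R879A) on 4 µm glutathione beads; also added: fluorescein-tagged arrestin peptide at 50 nM final; timing: 12 min plus 1 h, RT; signal: flow cytometry, FL1 (488/535 nm); read-out: percent drop in bead-associated FITC signal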
# GalR3 antag – GalR3 antagonists in HEK293 cells, primary screen, cell-based, fluorescence readout | Galanin receptor type 3 (Homo sapiens), O60755 | 360,000 tested, 0.44% active | inhibition, % at 3 µM | HEK293 GalR3-CNG cAMP membrane potential fluorescence; galR3 body fused to GalR1 C-terminus;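 active means inhibition above the screen-wide average plus 3 SD, cut at about 13% in these data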;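 further: forskolin and galanin both at EC90 stimulate the cells; cAMP rise reported by CNG channel membrane potential dye signal; 0% = forskolin plus galanin with DMSO and 100% = forskolin alone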
# Target sequence (O60755 1-299 limits assumed): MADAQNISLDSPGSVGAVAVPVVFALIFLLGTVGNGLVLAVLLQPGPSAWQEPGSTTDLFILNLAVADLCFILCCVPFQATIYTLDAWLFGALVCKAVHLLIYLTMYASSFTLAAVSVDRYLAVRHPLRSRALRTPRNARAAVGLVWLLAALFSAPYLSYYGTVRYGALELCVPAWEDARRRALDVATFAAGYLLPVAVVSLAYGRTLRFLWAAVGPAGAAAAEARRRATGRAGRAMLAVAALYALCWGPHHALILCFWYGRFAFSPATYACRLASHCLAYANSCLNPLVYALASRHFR
# NPR2 activator – human GC-B receptor activators, primary screen, HEK293 GC-B cells, cGMP TR-FRET, EC30 CNP; Atrial natriuretic peptide receptor 2 (Homo sapiens), P20594; 0% at EC30 CNP, 100% saturating CNP; activation, % at 10 µM; 370,000 tested, 0.11% active; AID 1920062, 2024;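 active means activation at 10 µM reaching about 35% in either raw or pattern-adjusted values, limit read from the data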
# Arr-AP2 CP1 – inhibitors of arrestin peptide binding to AP2, confirmation, biochemical, cherry pick 1, flow cytometry beads; shares compounds with Arr AP2 block; GST-AP2 beads, FITC arrestin peptide binding; GST-fused beta2-adaptin appendage, R879A mutant; inhibition, % at 10 µM; 1,300 tested, 2% active; AID 504908, 2011;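 active means inhibition above a set limit, roughly 3 SD of non-fluorescent compound noise, cut at about 38% in these data; inactive means inhibition at or below that limit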;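 further: loss of bead fluorescence from 50 nM FITC arrestin peptide bound to appendage; 0% = negative control wells and 100% = excess unlabelled arrestin peptide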
# GST-FITC bead – GST-fluorescein capture on glutathione beads, confirmation, artefact control for arrestin-AP2 inhibitor project, biochemical, cherry pick 1, flow cytometry. shares compounds with Arr AP2 block. GST-fluorescein binding to GSH beads, fluorescence, counter-screen. inhibition, % at 10 µM. 1,300 tested, 2% active. AID 588338, 2011;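 active means inhibition above 50%, about 3 SD of the inhibition seen with non-fluorescent compounds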;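 further: fluorescein maleimide labelled GST captured on 4 micron glutathione beads; higher means more loss of bead fluorescence from quenching or blocked binding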
# Numbers without * were called inactive; nt = no result shown.
SMILES,GC-A act,Arr AP2 block,GalR3 antag,NPR2 activator,Arr-AP2 CP1,GST-FITC bead
Cc1cc2cc(CN(CCCN3CCOCC3)C(=O)NC3CCCCC3)c(=O)[nH]c2cc1C,3.7,-0.7,-2.6,0.6,-4.5,-2.4
O=C(Nc1cccc(F)c1)Nc1cnccn1,2.6,1.0,1.4,-1.5,-6.7,-5.8
Cn1c(N)c(C(=O)COC(=O)c2cccs2)c(=O)n(C)c1=O,2.3,16.9,-2.7,-11.2,1.4,1.9
Cc1cc(N2CCN(Cc3ccccc3)CC2)n2nc(C)nc2n1,-2.3,nt,nt,-4.1,nt,nt
Cc1ccc(C(=O)COC(=O)CCN2C(=O)C3C4C=CC(C5CC45)C3C2=O)cc1 (centres undefined),0.8,57.1*,-10.0,4.2,2.2,-0.9
CC1CN(C(=O)c2ccc(NS(=O)(=O)c3ccc(F)c(F)c3)cc2)CC(C)O1 (centres undefined),-1.4,56.2*,-0.9,0.3,-1.0,-11.4
COc1ccc(CCN(C)c2ccc(S(=O)(=O)N3CCCC3)cc2[N+](=O)[O-])cc1OC,0.6,12.1,-5.6,0.7,nt,nt
COc1cc2c(cc1NC(=O)CSc1ccc(C)cc1)oc1ccccc12,-1.3,6.5,-5.8,6.5,-0.7,-6.5
C#Cc1cccc(Nc2nc(NCc3ccccc3OC)nc3ccsc23)c1,3.4,nt,-7.1,7.0,nt,nt
N#Cc1ccc(-c2nnnn2-c2ccc3c(c2)OCO3)cc1,-0.2,0.9,-4.3,0.7,nt,nt
O=C1NCCN/C1=C\C(=O)c1ccc(Cl)cc1,40.9*,-22.9,-6.3,-2.5,nt,nt
Nc1ccc(C(=O)n2c3ccccc3c3ccccc32)cc1,49.5*,4.5,-3.4,-9.4,nt,nt
COc1ccc(C2C(C#N)=C(N)Oc3cc(O)ccc32)cc1 (centres undefined),26.6,34.4,-3.8,1.7,nt,nt
C#Cc1ccc([C@H]2C=C(C(=O)NCc3ccccc3)O[C@@H](OCC)[C@@H]2CCCO)cc1,1.5,8.3,-3.5,-4.6,nt,nt
CCN(CCOC(=O)Nc1ccc(Cl)cc1)C(=O)Nc1ccc(Cl)cc1,-2.0,nt,-3.2,-4.2,nt,nt
CNc1cccc2c1C(=O)c1ccccc1C2=O,10.7,66.5*,-3.8,-5.1,2.6,2.7
COc1cc(/C=N/NC(N)=O)c(Br)cc1OCC(=O)Nc1ccccc1C,0.2,0.8,-3.0,-2.5,nt,nt
CC(C)(C)c1ccc(C(=O)Nc2cccnc2)cc1,-8.3,34.7,-2.3,0.4,nt,nt
COc1ccccc1C(=O)N1CCN(C(=O)[C@H]2O[C@@H](n3cnc(C(N)=O)n3)[C@H](O)[C@@H]2O)CC1,-1.6,nt,-6.4,-1.1,nt,nt
Cc1nn(-c2ccccc2Cl)c(Cl)c1/C=C(\C#N)C(N)=O,23.1,0.0,-5.5,4.5,nt,nt
Cc1ccc(C(=O)NC2CCCCN(Cc3cccc(F)c3)C2=O)cc1 (centres undefined),-1.3,nt,nt,-3.7,nt,nt
NS(=O)(=O)c1ccc(CCNS(=O)(=O)c2cccc3nsnc23)cc1,4.7,61.5*,-7.8,2.5,-7.5,-4.7
CCOC(=O)C1=C(C(=O)OCC)C2N(Cc3ccc(Br)cc3)c3ccccc3[C@@]23C[C@@H](C(=O)OC)N(S(=O)(=O)c2ccc(C(F)(F)F)cc2)C3=N1 (some centres undefined),5.8,nt,-0.7,10.3,nt,nt
CC(=O)Nc1nc2ncccn2c1-c1ccccc1,1.7,nt,nt,-2.1,nt,nt
O=C1CCCC(O)=C1Sc1ccccc1C(=O)O,4.8,74.1*,-3.8,1.3,11.4,7.0
SMILES,GC-A act,Arr AP2 block,GalR3 antag,NPR2 activator,Arr-AP2 CP1,GST-FITC bead
Brc1ccc2nc(-c3ccc(CN4CCC(c5nc6ccccc6[nH]5)CC4)cc3)c(-c3ccccc3)nc2c1,6.5,nt,-5.1,8.9,nt,nt
O=C(N/N=C/c1ccncc1)/C(=C/c1ccccc1)NC(=O)c1ccccc1,-6.9,-13.6,-3.7,-4.5,nt,nt
O=C1NCCN/C1=C\C(=O)c1ccc(F)cc1,17.5,2.6,-2.6,-1.1,nt,nt
COc1ccc(NS(=O)(=O)c2cccc(C(=O)NCC3(N(C)C)CCCCC3)c2)cc1,-16.2,55.4*,-1.9,-9.2,-3.9,-8.9
O=C(N[C@H](Cc1ccccc1)C(=O)N1CCN(c2ccc(Cl)cn2)CC1)[C@H]1O[C@@H](n2ccc(=O)[nH]c2=O)[C@H](O)[C@@H]1O,1.7,nt,-6.1,3.6,nt,nt
CCN1CCCC1CN(Cc1cc2c(C)cc(C)cc2[nH]c1=O)C(=O)NC1CCCCC1 (centres undefined),0.9,13.9,-4.0,20.6,-6.1,-4.4
N#Cc1ccc(S(=O)(=O)N2CCCc3nc(-c4ccc(Br)cc4)ccc32)cc1,-3.2,nt,-4.2,0.1,nt,nt
COC(=O)[C@]12C[C@H](CC(=O)NCCCN3CCCC3=O)C(=O)N(CCC3=CCCCC3)C1=C[C@H](COCc1ccccc1)O[C@@H]2C,4.0,nt,6.3,0.5,nt,nt
CCCCCOc1ccc(NC(=O)C2OC3OC(C)(C)OC3C3OC(C)(C)OC23)cc1 (centres undefined),0.4,107.1*,-4.9,-1.6,-0.3,10.1
COc1ccc(NC(=O)Nc2cc(C)ccn2)cc1,-2.3,0.3,-0.2,-8.1,nt,nt
CC1CC(C)CN(CCCNC(=O)c2ccc(CS(=O)(=O)Cc3ccccc3F)o2)C1 (centres undefined),1.5,59.3*,3.4,2.7,-3.4,-10.6
CC(=O)Nc1ccc(S(=O)(=O)N2c3ccccc3NC(=O)CC2C)c(Cl)c1 (centres undefined),-0.3,54.3*,-4.0,-1.5,-18.2,-1.4
COc1cc([C@H]2c3[nH]c4ccccc4c3C[C@H]3C(=O)N4[C@@H](c5cc(OC)c(OC)c(OC)c5)c5[nH]c6ccccc6c5C[C@H]4C(=O)N23)cc(OC)c1OC,nt,5.0,nt,nt,nt,nt
CN1[C@H](Cc2ccccc2)COc2cccc(F)c2S1(=O)=O,0.8,nt,nt,-4.0,nt,nt
CC(=O)c1c(OC(=O)c2ccco2)c2ccccc2n1C,-4.2,63.2*,-1.4,2.9,-2.5,5.7
COCCSc1nnc(NS(=O)(=O)c2ccc(C)cc2)s1,5.1,59.0*,-4.0,3.9,3.4,-2.0
COc1ccc(COc2cc(-c3cccc(OC)c3)nc3ccc(NC(=O)c4ccc(C)cc4)cc23)cc1,24.1,-6.1,-5.2,26.1,nt,nt
NS(=O)(=O)c1ccc(NC(=O)C2C3C=CC(C3)C2C(=O)O)cc1 (centres undefined),1.4,57.8*,3.4,-0.3,24.1,-7.0
Cc1ccccc1NC(=O)Nc1cnccn1,0.9,14.9,3.1,1.1,6.3,-6.0
Cc1cccc2cc(CN(CCN3CCCC3)C(=O)NC3CCCCC3)c(=O)[nH]c12,-3.5,12.8,-1.3,-1.2,1.2,-8.6
OCC[C@@H]1C[C@H](O)[C@@H](O)[C@]2(CCc3ccccc3O2)O1,2.8,5.8,-1.3,3.9,nt,nt
